Data on 13 molecules can be found in ChEMBL document CHEMBL1800020, “Synthesis, conformation and biology of naphthoxylosides” (Bioorg Med Chem, 2011).

For orientation: inhibition means the percentage by which the read-out fell short of the control. Read a high inhibition as a strong effect.

The test system of data set [1] is HCC70. In words: Antiproliferative activity against human HCC70 cells after 96 hrs by crystal violet staining method. The data set is classed as functional. As to conditions: read-out: ED50 (the source's name). The essentials: (§1)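 Normal breast fibroblasts (CCD-1095Sk) or HCC70 breast carcinoma cells seeded at 5000 cells/well, in MEM or RPMI-1640 with 10% fetal calf serum. After 24 h, switched to serum-free Ham's F-12 with insulin (10 µg/mL) and transferrin (25 µg/mL) plus increasing xyloside concentrations, 96 h total. Fixed in 1% glutaraldehyde, stained with 0.1% crystal violet, lysed in 1% Triton X-100, read at A600. ED50 taken from % of untreated growth.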

Data set [2] concerns HCC70. As to the kind of experiment: Induction of glycosaminoglycan chains priming from beta-D-xylopyranoside in human HCC70 cells using [35S]-Sulfate after 30 mins by beta counting. It counts as functional, cell-based. The essentials: (§2)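 Confluent monolayers incubated with xylosides in low-sulfate labeling medium with 2 mM glutamine and 20 µCi/mL [35S]sulfate; xylosides diluted from 20 mM stocks in Me2SO/water 1:1. Medium collected, labeled polyanions captured on DEAE-cellulose, free primed GAG chains separated from PG on Octyl-Sepharose. Ethanol-precipitated, sized by Superose 6 gel-permeation FPLC, radioactivity counted by beta counter.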

A short description of data set [3]: Antiproliferative activity against human CCD-1095SK cells after 96 hrs by crystal violet staining method. As to conditions: for GI50 at 96 h: CCD-1095SK cells, read-out: ED50. It counts as cell-based. An outline of the steps:
as §1

For data set [4], the system named is CCD-1095SK. In words: Induction of glycosaminoglycan chains priming in human CCD-1095SK cells using [35S]-Sulfate after 30 mins by beta counting. The data set is classed as functional, cell-based. An outline of the steps:
as §2

For data set [5], the system named is HCC70. As to the kind of experiment: Inhibition of endogenous proteoglycans production in human HCC70 cells at 0.1 mM. The data set is classed as functional.
In data set [6] the test system is HCC70. As to the kind of experiment: Inhibition of glycosaminoglycan chains priming from beta-D-xylopyranoside in human HCC70 cells at 0.1 mM. It counts as functional.

Activity calls are given as the source filed them. The calls are words filed in the database; no cut-off is given here.

As to `CO[C@H]1[C@H](Oc2ccc3ccccc3c2)OC[C@@H](O)[C@@H]1O`, the EC50 in data set [1] (Homo sapiens, HCC70, 96 h) came out at 127 µM. In addition, the result in data set [2] and in data set [4] was inactive. Besides, the GI50 at 96 h in data set [3] amounted to 55 µM.

Consider `O[C@H]1[C@H](Oc2ccc3ccccc3c2)OC[C@@H](O)[C@H]1O`, for which, in data set [1] (Homo sapiens, HCC70, 96 h), the EC50 was determined as 178 µM. Besides, the outcome in data set [2] and in data set [4] was inactive. Further, in data set [3], the GI50 at 96 h was determined as 182 µM.

With `O[C@@H]1[C@@H](F)[C@H](Oc2ccc3ccccc3c2)OC[C@H]1O`, the EC50 in data set [1] (Homo sapiens, HCC70, 96 h) stood at 22 µM. The result in data set [2] and in data set [4] was inactive. Also, in data set [3], the GI50 at 96 h is 12 µM.

Consider `CO[C@@H]1CO[C@@H](Oc2ccc3ccccc3c2)[C@H](O)[C@H]1O`, for which the EC50 in data set [1] (Homo sapiens, HCC70, 96 h) came to 135 µM. In addition, the outcome in data set [2] and in data set [4] was inactive. Also, in data set [3], the GI50 at 96 h turned out to be 93 µM.

`O[C@@H]1CO[C@@H](Oc2ccc3ccccc3c2)C[C@H]1O`: in data set [1] (Homo sapiens, HCC70, 96 h), the EC50 was 228 µM. Besides, the outcome in data set [2] and in data set [4] was inactive. In addition, in data set [3], the GI50 at 96 h was determined as 19 µM.

Turning to `O[C@@H]1[C@@H](O)[C@H](Oc2ccc3ccccc3c2)OC[C@H]1O` (stereo in doubt; 1b), the EC50 in data set [1] came out at 91 µM. Moreover, the result in data set [2] and in data set [4] was Active. Further, the GI50 in data set [3] (ccd-1095sk, 96 h, read-out: ED50 (the source's name)) was determined as 243 µM.

Consider `O[C@H]1[C@H](Oc2ccc3ccccc3c2)OCC[C@@H]1O`, for which the EC50 in data set [1] (Homo sapiens, HCC70, 96 h) came to 284 µM. The result in data set [2] and in data set [4] was inactive. For the same molecule, the GI50 at 96 h in data set [3] is 285 µM. In data set [5], this molecule showed an inhibition at 100 µM of 24%.

On to `O[C@@H]1CO[C@@H](Oc2ccc3ccccc3c2)[C@H](O)C1`, for which the EC50 in data set [1] (Homo sapiens, HCC70, 96 h) amounted to 179 µM. The outcome in data set [2] and in data set [4] was inactive. The GI50 at 96 h in data set [3] is 79 µM.

As for `O[C@@H]1[C@@H](O)[C@H](Oc2ccc3ccccc3c2)OC[C@H]1F`, the inhibition at 100 µM in data set [6] came out at 23%; in data set [5] it was 33%. Further, the EC50 in data set [1] (Homo sapiens, HCC70, 96 h) stood at 37 µM. The result in data set [2] and in data set [4] was inactive. In data set [3], the GI50 at 96 h amounted to 32 µM.

On to `O[C@@H]1[C@@H](O)[C@H](Oc2ccc3ccccc3c2)OC[C@@H]1O`, for which the EC50 in data set [1] (Homo sapiens, HCC70, 96 h) is 371 µM. Further, the outcome in data set [2] and in data set [4] was inactive. The GI50 at 96 h in data set [3] was determined as 48 µM.

Turning to `Oc1ccc2cc(O[C@@H]3OC[C@@H](O)[C@H](O)[C@H]3O)ccc2c1`, the result in data set [2] and in data set [4] was Active.

For `O[C@H]1[C@H](Oc2ccc3ccccc3c2)OC[C@@H](O)[C@@H]1F`, the EC50 in data set [1] (Homo sapiens, HCC70, 96 h) stood at 94 µM. For the same molecule, the result in data set [2] and in data set [4] was inactive. In data set [3], the GI50 at 96 h was 72 µM.

As for `CO[C@@H]1[C@@H](O)[C@H](Oc2ccc3ccccc3c2)OC[C@H]1O`, the EC50 in data set [1] (Homo sapiens, HCC70, 96 h) was found to be 145 µM. Also, the result in data set [2] and in data set [4] was inactive. Further, the GI50 at 96 h in data set [3] stood at 17 µM.
